From ChEMBL document CHEMBL5380787, “Optimized M24B Aminopeptidase Inhibitors for CARD8 Inflammasome Activation” (J Med Chem, 2023)
Active and inactive are the calls of the source. The rule behind the calls is not given here.

What was measured:
[1] = biological target: T1, Xaa-Pro aminopeptidase 1 (Homo sapiens, UniProt Q9NQW7); test: Inhibition of 6-His tagged XPNPEP1 (unknown origin) expressed in Escherichia coli Rosetta DE3 cells using H-Lys(abz)-Pro-Pro-pNA as substrate at 20 uM incubated for 60 mins by fluorescence based analysis relative to control
In short: (§1)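 His6-tagged XPNPEP1 was expressed in E. coli Rosetta DE3 (IPTG, 16 h, 37 °C) and purified on TALON resin. Enzyme at 3.5 nM was exposed to compound, then H-Lys(abz)-Pro-Pro-pNA was added at 100 μM final. Fluorescence (Ex/Em 320/410) was followed for 60 min. Single-point inhibition used 20 μM; IC50 as mean ± SEM of three biological replicates.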

[2] = tested on: MV4-11; test: Cytotoxicity against human MV4-11 cells assessed as reduction in cell viability at 1 uM incubated for 24 hrs by celltiter-glo assay relative to control; format: functional
In short: (§2)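 Single-dose viability screen. MV4;11 or OCI-AML2 cells at 2000 cells/well were exposed to 1 μM compound for 24 h. Viability was read by CellTiter-Glo luminescence and expressed as percent inhibition. Values are means of three biological replicates.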

[3] = biological target: T2, Xaa-Pro dipeptidase (Homo sapiens) (UniProt P12955); test: Inhibition of recombinant human PEPD using Ala-Pro as substrate assessed as alanine release by measuring increase in fluorescense signal at 1 uM by fluorescence based analysis relative to control
T2 sequence (whole entry): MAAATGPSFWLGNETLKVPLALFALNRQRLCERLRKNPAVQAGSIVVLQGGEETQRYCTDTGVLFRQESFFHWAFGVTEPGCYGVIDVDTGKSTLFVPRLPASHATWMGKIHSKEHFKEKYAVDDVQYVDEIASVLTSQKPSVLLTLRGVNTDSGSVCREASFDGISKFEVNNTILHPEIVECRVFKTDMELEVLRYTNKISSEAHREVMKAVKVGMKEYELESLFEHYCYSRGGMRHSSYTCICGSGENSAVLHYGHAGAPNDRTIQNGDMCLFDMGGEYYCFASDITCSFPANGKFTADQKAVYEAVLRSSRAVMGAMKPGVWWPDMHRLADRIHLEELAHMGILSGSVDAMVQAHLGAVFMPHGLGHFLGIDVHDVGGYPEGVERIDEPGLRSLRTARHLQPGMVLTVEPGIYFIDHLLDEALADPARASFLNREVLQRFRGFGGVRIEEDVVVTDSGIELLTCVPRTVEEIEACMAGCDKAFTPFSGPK
In short: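 Recombinant human PEPD at 50 nM was incubated with Ala-Pro at 40 μM final and compound. Released alanine was detected by coupled alanine transaminase/pyruvate oxidase conversion to H2O2 and resorufin fluorescence (Ex/Em 535/587 nm) at 25 °C.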

[4] = tested on: OCI-AML2; test: Cytotoxicity against human OCI-AML2 cells assessed as reduction in cell viability at 1 uM incubated for 24 hrs by celltiter-glo assay relative to control; format: functional; in short: as §2
[5] = tested on: MV4-11; test: Cytotoxicity against CASP1 knockout human MV4-11 cells assessed as reduction in cell viability incubated for 24 hrs by celltiter-glo assay; format: functional, cell-based; details: MV4-11, 24 h
In short: (§3)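 MV4;11 cells (WT or CASP1−/−), grown in RPMI 1640 with 10% FBS at 37 °C, 5% CO2, plated 2000 cells/well, dosed by pintool across 100 μM to 15.2 nM in three-fold steps for 24 h. Viability by CellTiter-Glo luminescence after 2 min shaking and 10 min at 25 °C. IC50 as mean ± SEM of three biological replicates.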

[6] = tested on: MV4-11; test: Cytotoxicity against human MV4-11 cells assessed as reduction in cell viability incubated for 24 hrs by celltiter-glo assay; format: functional, cell-based; details: MV4-11, 24 h; in short: as §3
[7] = biological target: T2, Xaa-Pro dipeptidase (Homo sapiens); test: (§4) Inhibition of recombinant human PEPD using Ala-Pro as substrate assessed as alanine release by measuring increase in fluorescense signal by fluorescence based analysis
[8] = Stability in human MV4-11 cells assessed as retention time of parent compound incubated for 24 hrs by LC/MS analysis; format: ADME, cell-based; details: mv4-11, 24 h
In short: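 Compound was held in MV4;11 conditioned medium for 24 h at 37 °C, then LC/MS was run, recording the retention times of the parent ester and its free acid.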

[9] = biological target: T1, Xaa-Pro aminopeptidase 1; test: Inhibition of 6-His tagged XPNPEP1 (unknown origin) expressed in Escherichia coli Rosetta DE3 cells using H-Lys(abz)-Pro-Pro-pNA as substrate incubated for 60 mins by fluorescence based analysis; in short: as §1
[10] = tested on: MV4-11; test: Cytotoxicity against CASP1 knockout human MV4-11 cells assessed as reduction in cell viability at 0.015 to 100 uM incubated for 24 hrs by celltiter-glo assay; format: functional; details: dose 0.015-100 µM; in short: as §3
[11] = tested on: MV4-11; test: Cytotoxicity against human MV4-11 cells assessed as reduction in cell viability at 0.015 to 100 uM incubated for 24 hrs by celltiter-glo assay; format: functional; details: dose 0.015-100 µM; in short: as §3
[12] = biological target: T3, Xaa-Pro dipeptidase (Homo sapiens, UniProt P12955); test: as §4
T3 sequence (P12955 whole entry): T2 sequence (whole entry)

[13] = Stability of the compound in human MV4-11 cells assessed as esterase-mediated hydrolysis by LC-MS analysis; format: ADME, cell-based
In short: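 Compound was incubated in conditioned medium from MV4;11 cells for 24 h at 37 °C, and LC/MS then measured intact ester remaining and the de-esterified free acid. n = 3, mean ± SEM.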

T1 sequence (Q9NQW7 whole entry): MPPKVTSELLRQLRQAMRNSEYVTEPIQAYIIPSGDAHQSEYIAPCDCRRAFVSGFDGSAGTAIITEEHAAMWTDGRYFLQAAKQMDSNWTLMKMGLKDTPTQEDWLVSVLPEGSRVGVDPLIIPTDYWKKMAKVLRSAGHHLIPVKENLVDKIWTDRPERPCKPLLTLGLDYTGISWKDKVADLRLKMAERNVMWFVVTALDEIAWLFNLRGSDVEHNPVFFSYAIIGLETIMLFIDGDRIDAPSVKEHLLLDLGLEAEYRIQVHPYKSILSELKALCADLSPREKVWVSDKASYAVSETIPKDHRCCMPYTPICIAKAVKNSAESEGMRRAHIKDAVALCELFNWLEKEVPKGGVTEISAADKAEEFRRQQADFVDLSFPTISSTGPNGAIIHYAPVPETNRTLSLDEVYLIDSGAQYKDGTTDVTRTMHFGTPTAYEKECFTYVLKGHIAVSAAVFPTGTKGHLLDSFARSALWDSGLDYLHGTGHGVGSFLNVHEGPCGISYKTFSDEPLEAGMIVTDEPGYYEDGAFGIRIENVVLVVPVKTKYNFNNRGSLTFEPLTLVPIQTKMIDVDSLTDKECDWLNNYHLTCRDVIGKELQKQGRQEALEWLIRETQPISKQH

Row | SMILES | IC50 [5] [µM] | IC50 [6] [µM] | Activity [10] [%] | Activity [11] [%] | also measured
1 | CC[C@H](C)[C@H](NC(=O)[C@@H]1CCCN1C(=O)[C@@H](O)[C@H](N)CC(C)C)C(=O)OC | > 20 | 0.6 | – | – | inhibition [1]: 68%; Activity [2]: 56%; inhibition [3]: 48%; Activity [4]: 42%
2 | CC(C)C[C@H](NC(=O)[C@@H]1CCCN1C(=O)[C@@H](O)[C@H](N)CC(C)C)C(=O)O | – | – | – | – | inhibition [7]: Active; Retention_time [8]: 2.6 min; inhibition [9]: Active
3 | CCCC[C@@H](N)[C@H](O)C(=O)N1CCC[C@H]1C(=O)OC | – | 11 | 98 | 20 | –
4 | COC(=O)[C@H](C)NC(=O)[C@@H]1CCCN1C(=O)[C@@H]1CCCN1C(=O)[C@@H](O)[C@H](N)CC(C)C | > 100 | 35 | – | – | inhibition [1]: 23%; Activity [2]: 107%; inhibition [3]: 96%; Activity [4]: 95%
5 | CC(C)CCNC(=O)[C@@H]1CCCN1C(=O)[C@@H](O)[C@H](N)CC(C)C | – | 15 | 92 | 20 | –
6 | CC(C)C[C@H](NC(=O)[C@@H]1CCCN1C(=O)[C@@H](O)[C@H](N)CC(C)C)C(=O)NCCc1ccc2cc[nH]c2c1 | – | 1.3 | – | – | IC50 [12]: 10 µM; IC50 [9]: 2 µM
7 | CC(C)C[C@@H](N)[C@H](O)C(=O)N1CCC[C@H]1C(=O)OC1CCCC1 | – | – | – | – | Stability [13]: Stable; inhibition [7]: Active; inhibition [9]: Active
8 | CC(C)C[C@@H](N)[C@H](O)C(=O)N1CCCC1 | – | > 100 | 85 | 91 | IC50 [12]: > 100 µM
9 | COC(=O)[C@H](CC(C)C)NC(=O)[C@@H](O)[C@H](N)CC(C)C | – | 19 | 12 | 30 | –
10 | C[C@H](NC(=O)[C@@H]1CCCN1C(=O)[C@@H]1CCCN1C(=O)[C@@H](O)[C@H](N)Cc1ccccc1)C(N)=O | > 20 | > 20 | – | – | –
